Assay results from ChEMBL document CHEMBL5357066, “Development of Novel Membrane Disrupting Lipoguanidine Compounds Sensitizing Gram-Negative Bacteria to Antibiotics” (ACS Med Chem Lett, 2024).

What was measured:
Erythrocyte = assay: Hemolytic activity in human Red blood cells at 512 microg/ml measured after 1 hrs by absorbance based assay; assay type: toxicity, cell-based; conditions: dose 512 µg/ml
How it was run: (§1)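 Titrations in PBS were incubated with freshly collected human red blood cells for 1 h at 37 °C. Controls were 0.1% Triton-X-100 (full lysis) and PBS alone (no lysis). After centrifugation, supernatant OD550 was read. % haemolysis = (AP−AB)/(AC−AB)×100. Data are means and standard error of three biological replicates.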

Klebsiella pneumoniae [1] = assay: Synergistic antibacterial activity against Klebsiella pneumoniae NCTC 13368 assessed as bacterial growth inhibition incubated for overnight in presence of PBMN by microbroth dilution method relative to control; assay type: functional
How it was run: (§2)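 Adapted broth microdilution in TSB. The test compound was in a 2-fold dilution series, with PMBN added at a fixed 30 µg/mL. Bacteria at OD 0.02 were added, and plates were incubated overnight at 37 °C. Growth/no growth was read as for the MIC (<0.1 OD600).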

Klebsiella pneumoniae [2] = assay: Synergistic antibacterial activity against Klebsiella pneumoniae M6 assessed as bacterial growth inhibition incubated for overnight in presence of PBMN by microbroth dilution method relative to control; assay type: functional; how it was run: as §2
Acinetobacter baumannii [3] = assay: Synergistic antibacterial activity against Acinetobacter baumannii AYE assessed as bacterial growth inhibition incubated for overnight in presence of PBMN by microbroth dilution method relative to control; assay type: functional; how it was run: as §2
Acinetobacter baumannii [4] = assay: Synergistic antibacterial activity against Acinetobacter baumannii ATCC 17978 assessed as bacterial growth inhibition incubated for overnight in presence of PBMN by microbroth dilution method relative to control; assay type: functional; how it was run: as §2
Pseudomonas aeruginosa [5] = assay: Synergistic antibacterial activity against Pseudomonas aeruginosa PAO1 assessed as bacterial growth inhibition incubated for overnight in presence of […] by microbroth dilution method relative to control; assay type: functional
How it was run: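 Fixed-concentration combination MIC in TSB. The first agent was set in a two-fold dilution series (100 µL/well), then 50 µL/well of the second agent at a fixed concentration was added; PMBN was fixed at 30 µg/mL. Bacteria at OD 0.02 (50 µL) went into 150 µL of compounds, overnight at 37 °C. MIC was the lowest concentration without visible growth (<0.1 OD600).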

Escherichia coli [6] = assay: Synergistic antibacterial activity against Escherichia coli NCTC 12923 assessed as bacterial growth inhibition incubated for overnight in presence of PBMN by microbroth dilution method relative to control; assay type: functional; how it was run: as §2
Klebsiella pneumoniae [7] = assay: Synergistic antibacterial activity against […] Klebsiella pneumoniae NCTC 13368 assessed as novobiocin MIC at <=0.25 times MIC incubated for overnight by microbroth dilution checkerboard assay; assay type: functional
How it was run: (§3)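 Checkerboard run under the MIC conditions (TSB, overnight, 37 °C). Antibiotic and lipoguanidine 2-fold series were combined on one plate before bacteria were added. Growth/no-growth was scored as for the MIC (<0.1 OD600). Single-agent MICs were measured on the same plates. Three independent repeats were done.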

Klebsiella pneumoniae [8] = assay: Synergistic antibacterial activity against […] Klebsiella pneumoniae M6 assessed as novobiocin MIC at <=0.25 times MIC incubated for overnight by microbroth dilution checkerboard assay; assay type: functional; how it was run: as §3
Acinetobacter baumannii [9] = assay: Synergistic antibacterial activity against Acinetobacter baumannii AYE assessed as novobiocin MIC at <=0.25 times MIC incubated for overnight by microbroth dilution checkerboard assay; assay type: functional
How it was run: (§4)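 Checkerboard microdilution under MIC conditions (TSB, overnight, 37 °C). Two-fold series of each agent were combined on one plate before bacteria were added, and single-agent MICs were measured on the same plate. FIC = sum of combination MIC/alone MIC for each agent, taken from the most synergistic well. Three independent repeats, mean ± SD. ≤0.5 was taken as strong synergy and 0.5–<1 as weak.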

Acinetobacter baumannii [10] = assay: Synergistic antibacterial activity against Acinetobacter baumannii ATCC 17978 assessed as novobiocin MIC at <=0.25 times MIC incubated for overnight by microbroth dilution checkerboard assay; assay type: functional; how it was run: as §4
Pseudomonas aeruginosa [11] = assay: Synergistic antibacterial activity against Pseudomonas aeruginosa PAO1 assessed as novobiocin MIC at <=0.25 times MIC incubated for overnight by microbroth dilution checkerboard assay; assay type: functional
How it was run: (§5)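 Checkerboard microdilution in Tryptic Soy Broth, run like the MIC assay. Overnight TSB cultures were back-diluted to OD 0.01 and added 1:1 to the combined two-fold series of both agents, then incubated overnight at 37 °C. Growth/no-growth was called at <0.1 OD600. MICs alone were read on the same plates. FIC index came from the most synergistic well; three independent repeats, mean ± SD.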

Pseudomonas aeruginosa [12] = assay: Synergistic antibacterial activity against Pseudomonas aeruginosa NCTC 13437 assessed as novobiocin MIC at <=0.25 times MIC incubated for overnight by microbroth dilution checkerboard assay; assay type: functional; how it was run: as §5
Escherichia coli [13] = assay: Synergistic antibacterial activity against Escherichia coli NCTC 12923 assessed as novobiocin MIC at <=0.25 times MIC incubated for overnight by microbroth dilution checkerboard assay; assay type: functional; how it was run: as §4
[14] = Hemolytic activity in human Red blood cells at 512 microg/ml measured after 1 hrs by absorbance based assay relative to control; assay type: toxicity, cell-based, Erythrocyte; conditions: red blood cells (erythrocytes), at 512 µg/mL, read-out: Activity; how it was run: as §1
Klebsiella pneumoniae [15] = assay: Synergistic antibacterial activity against Klebsiella pneumoniae NCTC 13368 assessed as fold change in novobiocin MIC at <=0.25 times MIC incubated for overnight by microbroth dilution checkerboard assay relative to novobiocin alone; assay type: functional; how it was run: as §4
Klebsiella pneumoniae [16] = assay: Synergistic antibacterial activity against Klebsiella pneumoniae M6 assessed as fold change in novobiocin MIC at <=0.25 times MIC incubated for overnight by microbroth dilution checkerboard assay relative to novobiocin alone; assay type: functional; how it was run: as §4
Acinetobacter baumannii [17] = assay: Synergistic antibacterial activity against Acinetobacter baumannii AYE assessed as fold change in novobiocin MIC at <=0.25 times MIC incubated for overnight by microbroth dilution checkerboard assay relative to novobiocin alone; assay type: functional; how it was run: as §4
Acinetobacter baumannii [18] = assay: Synergistic antibacterial activity against Acinetobacter baumannii ATCC 17978 assessed as fold change in novobiocin MIC at <=0.25 times MIC incubated for overnight by microbroth dilution checkerboard assay relative to novobiocin alone; assay type: functional; how it was run: as §4
Pseudomonas aeruginosa [19] = assay: Synergistic antibacterial activity against Pseudomonas aeruginosa PAO1 assessed as fold change in novobiocin MIC at <=0.25 times MIC incubated for overnight by microbroth dilution checkerboard assay relative to novobiocin alone; assay type: functional; how it was run: as §5
Pseudomonas aeruginosa [20] = assay: Synergistic antibacterial activity against Pseudomonas aeruginosa NCTC 13437 assessed as fold change in novobiocin MIC at <=0.25 times MIC incubated for overnight by microbroth dilution checkerboard assay relative to novobiocin alone; assay type: functional; how it was run: as §4
Escherichia coli [21] = assay: Synergistic antibacterial activity against Escherichia coli NCTC 12923 assessed as fold change in novobiocin MIC at <=0.25 times MIC incubated for overnight by microbroth dilution checkerboard assay relative to novobiocin alone; assay type: functional; how it was run: as §4
Cell membrane = assay: Induction of outer membrane permeabilization in Pseudomonas aeruginosa PAO1 assessed as increase fluorescence intensity by measuring NPN uptake factor measured immediately for 2 hrs by fluorescence based analysis; assay type: subcellular
How it was run: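 NPN outer-membrane uptake. Overnight TSB cultures (37 °C, 200 rpm) were subcultured 1:20 for 2 h to mid-log, washed, and resuspended in 5 mM HEPES with 5 mM glucose, pH 7.2. Cells were mixed with assay buffer containing 10 µM NPN, then with compound, polymyxin B (positive control) or buffer. Fluorescence (ex 350, em 420 nm) was monitored immediately for 2 h.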

Row | SMILES | Activity (Erythrocyte) | inhibition (INH) (Klebsiella pneumoniae [1]) | inhibition (INH) (Klebsiella pneumoniae [2]) | inhibition (INH) (Acinetobacter baumannii [3]) | inhibition (INH) (Acinetobacter baumannii [4]) | inhibition (INH) (Pseudomonas aeruginosa [5]) | MIC (Klebsiella pneumoniae [7]) | MIC (Klebsiella pneumoniae [8]) | MIC (Acinetobacter baumannii [9]) | MIC (Acinetobacter baumannii [10]) | MIC (Pseudomonas aeruginosa [11]) | MIC (Pseudomonas aeruginosa [12]) | MIC (Escherichia coli [13]) | fold change (FC) (Klebsiella pneumoniae [15]) | fold change (FC) (Klebsiella pneumoniae [16]) | fold change (FC) (Acinetobacter baumannii [17]) | fold change (FC) (Acinetobacter baumannii [18]) | fold change (FC) (Pseudomonas aeruginosa [19]) | fold change (FC) (Pseudomonas aeruginosa [20]) | fold change (FC) (Escherichia coli [21]) | also measured
1 | CCCCCCCCCCCCNC(=N)NCCCCN | Toxic | <20% | <20% | <20% | <20% | <20% |  |  |  |  |  |  |  |  |  |  |  |  |  |  | inhibition (INH) (Escherichia coli [6]): <20%
2 | CCCCC/C=C\C/C=C\CCCCCCCCNC(=N)NCCCCN | Toxic |  |  |  |  |  | > 128 µg/mL | 64 µg/mL | 1 µg/mL | 1 µg/mL | > 128 µg/mL | > 128 µg/mL | > 128 µg/mL | 0 | 0 | >=4 | 0 | 0 | 0 | 0 | hemolysis at 1 h, 512 microg/ml [14]: 100%
3 | CC/C=C\C/C=C\C/C=C\CCCCCCCCNC(=N)NCCCCN | Toxic |  |  |  |  |  | > 128 µg/mL | 8 µg/mL | ≤ 0.125 µg/mL | ≤ 0.125 µg/mL | > 128 µg/mL | > 128 µg/mL | 32 µg/mL | 0 | >=4 | >=4 | >=4 | 0 | 0 | 0 | 
4 | CCCCCCCC/C=C\CCCCCCCCNC(=N)NCCCCN | Toxic | <20% | <20% | <20% | <20% | <20% | > 128 µg/mL | 16 µg/mL | ≤ 0.125 µg/mL | ≤ 0.125 µg/mL | > 128 µg/mL | > 128 µg/mL | > 128 µg/mL | 0 | >=4 | >=4 | >=4 | 0 | 0 | 0 | inhibition (INH) (Escherichia coli [6]): <20%
5 | CCCCCCCC/C=C\CCCCCCCCNC(=N)NCCCCNC(=N)N | Toxic | <20% | <20% | <20% | <20% | <20% | > 128 µg/mL | 1 µg/mL | ≤ 0.125 µg/mL | ≤ 0.125 µg/mL | > 128 µg/mL | > 128 µg/mL | 4 µg/mL | 0 | >=4 | 0 | >=4 | 0 | 0 | >=4 | inhibition (INH) (Escherichia coli [6]): <20%
6 | CCCCCCCCCCNC(=N)NCCCCN |  | <20% | <20% | <20% | <20% | <20% | 16 µg/mL | 4 µg/mL | ≤ 0.125 µg/mL | 0.25 µg/mL | 2 µg/mL | 8 µg/mL | 0.5 µg/mL | >=4 | >=4 | >=4 | >=4 | >=4 | >=4 | >=4 | hemolysis at 1 h, 512 microg/ml [14]: 8.2%; Activity (Cell membrane): > 1; inhibition (INH) (Escherichia coli [6]): <20%
